Measurements from different studies.
Each line is one published result; the experiments were not run side by side.
Target: Dual specificity tyrosine-phosphorylation-regulated kinase 2 (DYRK2, Homo sapiens, UniProt Q92630)
Effect on: enzyme activity
Action: inhibitor
Sequence (Q92630 1-601, as in one of the studies): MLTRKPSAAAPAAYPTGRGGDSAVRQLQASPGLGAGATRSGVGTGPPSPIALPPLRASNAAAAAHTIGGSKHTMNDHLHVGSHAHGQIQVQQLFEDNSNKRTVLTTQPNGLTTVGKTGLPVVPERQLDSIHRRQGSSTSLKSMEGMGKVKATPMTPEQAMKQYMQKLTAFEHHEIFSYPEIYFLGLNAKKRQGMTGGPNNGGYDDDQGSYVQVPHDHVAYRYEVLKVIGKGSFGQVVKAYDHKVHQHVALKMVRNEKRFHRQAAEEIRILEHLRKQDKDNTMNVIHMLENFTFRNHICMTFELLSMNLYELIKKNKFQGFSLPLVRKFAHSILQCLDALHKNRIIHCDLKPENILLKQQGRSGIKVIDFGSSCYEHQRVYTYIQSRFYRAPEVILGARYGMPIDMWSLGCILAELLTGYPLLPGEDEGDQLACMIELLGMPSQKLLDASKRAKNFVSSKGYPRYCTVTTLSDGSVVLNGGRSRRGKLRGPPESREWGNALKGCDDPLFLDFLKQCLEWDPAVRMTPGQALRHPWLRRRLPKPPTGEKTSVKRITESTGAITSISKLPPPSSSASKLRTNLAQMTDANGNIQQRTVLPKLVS

FC(F)c1nc2ccccc2n1-c1nc(N2CCOCC2)nc(N2CCOCC2)n1  remaining activity (10 µM): 93%
CCCOc1ccc(OC)c(F)c1C(=O)c1ccc(C(=O)N[C@@H]2CNC[C@H]2NC(=O)c2ccc3[nH]ncc3c2)cc1  remaining activity (10 µM): 92%
Cn1c(=O)n(-c2ccc(C(C)(C)C#N)cc2)c2c3cc(-c4cnc5ccccc5c4)ccc3ncc21  remaining activity (10 µM): 79%
O=C(O)c1ccc2c(c1)nc(NCCc1cccc(F)c1)c1ccncc12  remaining activity (radiometric; 1 µM): 17%
COc1cc(Nc2cnc(C#N)c(O[C@H](C)CN(C)C)n2)ncc1-c1cnn(C)c1  remaining activity (radiometric; 10 µM): 100%
CC(C)(C)c1nc2c(s1)c1nc(N)ncc1c1ccc(NS(=O)(=O)c3c(F)cccc3F)c(F)c12  remaining activity (radiometric; 1 µM): 94%
O=C(Nc1cnn(-c2csc(C(=O)NC3COC3)c2)c1)Nc1c(F)cccc1Cl  remaining activity (5 µM): 93.6%
Cc1cnc(NC2CCOCC2)nc1-n1cnc(C(=O)NC(CN)c2cc(F)cc(Cl)c2)c1 (stereo not shown)  remaining activity (radiometric; 1 µM): 30%
O=C(O)c1ccc2c(c1)nc(Nc1ccc(Cl)cc1)c1ccncc12  remaining activity (radiometric; 1 µM): 11%
Cc1sc(C(=O)NC2COC2)cc1-n1cc(NC(=O)Nc2c(F)cccc2Cl)cn1  remaining activity (10 µM): 96.3%
O=C(O)c1ccc2c(c1)nc(NCCc1ccccc1)c1ccncc12  remaining activity (radiometric; 1 µM): 9%
Nc1nc(Nc2ccccc2)sc1C(=O)c1c(F)cccc1F  remaining activity (10 µM): 79%
Cc1ccc(C(=O)Nc2ccc(CN3CCN(C)CC3)c(C(F)(F)F)c2)cc1C#Cc1cnc2cccnn12  remaining activity (23.5 nM): 80%
